Many of the other results were omitted from the sample, so hits are more common in it than they were.
ABCB1 inh = blocks JC-1 efflux by human ABCB1 transporter; P08183; CCRF-Adr cells, flow cytometry; inhibition, % at 6.6 µM; 190,000 compounds, 0.067% hits; in the data active = inhibition above about 40%;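 also: 0% = vehicle and 100% = reference inhibitor; higher value means more JC-1 retained so stronger ABCB1 efflux block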
TRPML3 ag = agonists of human TRPML3 channel; HEK293 TRPML3-YFP, Fluo-8 calcium fluorescence; 100% = the carbachol control signal; activation, % at 3 µM; 220,000 compounds, 0.29% hits; Q8TDD5; AID 1448;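 active = activation above its plate's cutoff, the mean activation of the plate's test wells plus 3 SD, cut at about 12% in these data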;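 also: 0% = DMSO only wells and 100% = carbachol wells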
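Test system: TRPML3-YFP stable HEK293 cells. Doses: single point at 3 µM. Incubation: dye loading 1 h 37 °C then 30 min ambient, 125 s read. Signal: Fluo-8 calcium dye fluorescence, ex 470-495, em 515-575 nm. Measure: percent activation from peak-to-basal fluorescence ratio, scaled between DMSO and carbachol.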
TRPN1 ag = activates the zebrafish TRPN1 channel | HEK293 zebrafish TRPN1-YFP, Fluo-8 calcium fluorescence; 100% = response to 87 µM carbachol | activation, % at 3 µM | 220,000 compounds, 0.18% hits;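 active = activation above its plate's cutoff, the mean activation of test wells on that plate plus 3 SD, cut at about 19% in these data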;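 also: 0% = DMSO alone and 100% = 87 µM carbachol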
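Material – zebrafish TRPN1-YFP in HEK293 cells · Doses – 3 µM single point · Schedule – dye 1 h 37 °C plus 30 min RT · Signal – Fluo-8 calcium fluorescence, excitation 470-495 nm, emission 515-575 nm · Read-out – % activation versus carbachol response · Control set – carbachol high, DMSO low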
ABCG2 inh = inhibitors of human ABCG2 transporter, ABCB1 counter-screen | AID 1325 | Q9UNQ0 | IgMXP3 cells, JC-1 efflux, flow cytometry | inhibition, % at 6.6 µM | 190,000 compounds, 0.1% hits;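 active = inhibition above 80%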;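 also: 0% = DMSO and 100% = nicardipine control wells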
Target sequence (Q9UNQ0 whole entry, looked up): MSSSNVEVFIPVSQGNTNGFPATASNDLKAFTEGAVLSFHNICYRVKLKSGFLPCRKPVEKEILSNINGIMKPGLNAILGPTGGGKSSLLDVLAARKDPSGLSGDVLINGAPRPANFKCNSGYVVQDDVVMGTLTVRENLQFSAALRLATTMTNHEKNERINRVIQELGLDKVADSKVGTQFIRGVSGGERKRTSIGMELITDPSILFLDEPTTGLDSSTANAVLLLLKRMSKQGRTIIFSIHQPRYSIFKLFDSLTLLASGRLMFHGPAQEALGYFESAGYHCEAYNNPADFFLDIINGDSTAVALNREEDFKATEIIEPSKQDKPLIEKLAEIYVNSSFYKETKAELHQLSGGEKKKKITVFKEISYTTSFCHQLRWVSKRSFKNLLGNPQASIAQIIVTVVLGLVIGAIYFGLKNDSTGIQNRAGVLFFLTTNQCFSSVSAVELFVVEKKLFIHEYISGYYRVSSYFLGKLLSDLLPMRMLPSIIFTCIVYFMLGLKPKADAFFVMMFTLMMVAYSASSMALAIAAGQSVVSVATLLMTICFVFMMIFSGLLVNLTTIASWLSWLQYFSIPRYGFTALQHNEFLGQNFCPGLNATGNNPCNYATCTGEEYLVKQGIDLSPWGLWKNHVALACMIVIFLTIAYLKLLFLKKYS
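Test system: ABCG2 IgMXP3 and barcoded ABCB1 CCRF-Adr cell mix; Schedule: cells with compound and JC-1, 10 min at 25 °C, rotating, no wash; Technique: flow cytometry of retained JC-1 fluorescence; Measure: % inhibition of efflux relative to nicardipine and DMSO; Controls: nicardipine high and DMSO low controls.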
ROMK mod = modulates human ROMK potassium channel activity; P48048; Tet-inducible ROMK, thallium flux fluorescence; actives lie on both sides; B-score at 10 µM; 130,000 compounds, 2% hits;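 active = signal ratio slope over the read window, or its plate-corrected B-score, at least 3 SD from the plate mean, either direction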;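 also: B-score of the F/F0 ratio slope over 7 to 12 s after thallium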
Calb biofilm kill = mixtures killing C. albicans biofilm | C. albicans biofilm persisters + clotrimazole, fluorescence viability; primary screen in compound mixtures of four per well | inhibition, % at 7.6 µM | 120,000 compounds, 0.02% hits | AID 1242;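 active = inhibition above 30.3% in the primary screen of four-compound pools, then above 30% when the compound was retested; inconclusive = passed the primary limit but could not be retested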;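 also: compounds exposed to preformed 24 h biofilms for 48 h; 0% = untreated biofilm control and 100% = clotrimazole plus chlorhexidine kill blank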
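Probe or stimulus – Clotrimazole 50 µg/mL co-treatment · System – C. albicans biofilms · Schedule – 24 h biofilm formation, then 48 h compound exposure, 37 °C · Evaluation – percent inhibition of biofilm viability · Technique – 2-h Alamar Blue fluorescence, 535/590 nm excitation/emission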
ROMK retest = retested hit modulating human ROMK potassium channel; normalized thallium flux (F/F0 slope) at 10 µM; ROMK thallium flux, fluorescence ratio; stronger effect = lower value; 3,000 compounds, 54% hits; shares compounds with ROMK mod;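 active = Flux at 10 µM at least 3 SD below or above vehicle control mean in one or both replicates; inconclusive = no clear call, values can overlap the other calls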
* hit, by the source's call; ? = inconclusive; . = no result shown.

SMILES	ABCB1 inh	TRPML3 ag	TRPN1 ag	ABCG2 inh	ROMK mod	Calb biofilm kill	ROMK retest
COC(=O)c1ccc(C2c3c(oc4ccc(Cl)cc4c3=O)C(=O)N2CCN2CCOCC2)cc1 (centres undefined)	.	0	0	.	0.63	28	.
O=C1NC(Cc2ccccc2)C(=O)N1CC(=O)N1CCCc2ccccc21 (centres undefined)	0	1	1	1	-0.25	16	.
Oc1ccc(Br)cc1C=Nc1cccn2cc(-c3ccccc3)nc12	1	-1	-1	5	-11*	6	?
O=C(NCc1csc(-c2cccs2)n1)C1CCC1	.	0	-1	.	.	28	.
CC[C@@H](C)C(NC(=O)OC(C)(C)C)c1cn([C@@H](Cc2cc3ccccc3[nH]2)C(=O)N2CCN(C(=O)OC(C)(C)C)CC2)nn1 (some centres undefined)	11	0	-1	5	.	18	.
O=C(NCCN1C(=O)S/C(=C\c2ccc(OC(F)F)cc2)C1=O)c1cnccn1	.	1	2	6	0.61	18	.
CC1(C)Cc2c(C#N)c(SCC(=O)c3ccccc3)nc(N3CCOCC3)c2CO1	2	0	0	14	-3.9*	.	0.053*
Cc1ccc(S(=O)(=O)CC(=O)c2ccc(C)c([N+](=O)[O-])c2)cc1	0	0	0	1	.	.	.
CCCNC(=S)Nc1cccc(C(F)(F)F)c1	-2	1	5	-10	-0.57	-4	?
O=C(OCc1nnc(-c2ccc(Br)cc2)o1)c1cncc(Br)c1	0	-1	-2	6	.	-7	.
O=C(c1ccncc1)c1ccc(N2CCN(C3CC(=O)N(Cc4cccs4)C3=O)CC2)cc1 (centres undefined)	1	6	15	2	.	3	0.06*
CC(=O)c1c(C)nc(-c2cccc([N+](=O)[O-])c2)n1O	0	1	1	12	-4.7*	23	0.063*
N#Cc1ccc(C(=O)Nc2nnc(-c3cccs3)o2)cc1	-1	1	0	0	.	18	.
Cc1cccc(C(=O)NC(=S)NNC(=O)c2cccs2)c1	-1	5	5	-6	.	11	.
O=C(Nc1ccc(F)c(Cl)c1)Nc1ccc(Cl)cn1	1	1	0	2	-0.62	7	.
COc1cc(CNCCN2CCOCC2)ccc1OCc1ccc(Cl)cc1Cl	0	2	1	1	.	.	0.055*
COc1ccc(SC[C@H](CC(C)C)N2CCN(CCc3ccccc3)CCC2=O)cc1	.	.	.	.	.	13	.
CCOC(=O)c1c(C)[nH]c(C(=O)COC(=O)c2ccc(O)cc2O)c1C	.	0	2	.	.	8	0.078
CCCc1cc(C(=O)Nc2ccccc2SC)no1	0	0	1	3	.	.	?
O=C1NN(c2ccccc2)C(=O)/C1=C\c1ccc(-c2cc([N+](=O)[O-])ccc2O)o1	-1	1	3	-2	.	32	0.054*
CCOC(=O)c1ccccc1NC(=O)Cn1c(-c2nonc2N)nc2ccccc21	2	0	-1	25	4.4*	.	0.087
CC1=C(C(=O)OCc2ccccc2)C(/C=C/c2ccccc2)N2C(=O)CCSC2=N1 (centres undefined)	-1	0	-2	-2	-4.9*	14	0.083
CC(C)Cc1nc2c(nnn2Cc2ccccc2F)c(=O)[nH]1	.	-1	-2	.	.	8	.
N#C/C(=C\c1ccncc1)c1nc2c(s1)CCCC2	1	0	0	6	-2*	-3	0.063*
COc1cc(C(=O)N2CCN(Cc3ccccc3C(F)(F)F)CC2)cc(OC)c1OC	2	-1	-1	4	-2.6*	.	0.077
SMILES	ABCB1 inh	TRPML3 ag	TRPN1 ag	ABCG2 inh	ROMK mod	Calb biofilm kill	ROMK retest
NC1=NC[C@@H](Cc2ccc(O)cc2)N1CCc1cc(C(F)(F)F)cc(C(F)(F)F)c1	.	.	.	.	.	17	.
CC1=Nc2ccccc2/C1=C\c1sc(Nc2ccc(C)cc2)nc1O	0	0	-1	-4	2*	9	0.095
COc1cc(F)ccc1S(=O)(=O)N1CCN(C23CC4CC(CC(C4)C2)C3)CC1	0	0	0	1	-2.8*	.	0.064*
COC(=O)/C=C1\SC(N)=NC1=O	.	1	5	.	.	11	.
O=C(Cc1cn(Cc2cccc(Cl)c2)c2ccccc12)N1CCCC1	9	0	0	8	-3.2*	-3	0.059*
COc1ccccc1NC(=O)c1ccc(CSc2ncccn2)cc1	1	0	0	7	-0.64	4	.
CC1CN(C(=O)c2ccccc2)c2ccccc2NC1=O (centres undefined)	1	0	4	2	-1.5*	9	0.078
N=c1c2c(-c3ccccc3)c(-c3ccccc3)n(Cc3ccccc3)c2ncn1CCO	0	-1	0	1	.	.	.
CCCCc1ccc(S(=O)(=O)NCCc2ccncc2)cc1	0	1	2	1	.	.	0.062*
OC(COCc1ccc(Cl)cc1)CN1CCN(CC(O)COCc2ccc(Cl)cc2)CC1 (centres undefined)	1	1	10	0	-3*	.	0.054*
CCOc1ccc2noc3c2c1C(=O)c1ccccc1-3	3	4	4	5	.	.	.
CC(=O)NNC(=S)Nc1cc(S(=O)(=O)N(C)C)ccc1C	-1	1	0	-1	0.72	2	.
O=C(/C=C/c1ccc([N+](=O)[O-])cc1)NCCSc1ccccc1	0	-2	-1	8	.	.	?
Cc1cc(N=Cc2cc(Br)ccc2O)no1	0	1	1	2	.	.	?
CNC(=O)CSc1cn(CC(=O)N(C(C)C)C(C)C)c2ccccc12	0	0	-1	-1	-1.8	-5	.
C=CCN(CC=C)S(=O)(=O)c1ccc(NC(=S)NC(=O)/C=C/c2ccc(C)cc2)cc1	2	1	0	19	1.7*	.	0.084
O=S(=O)(NC1=NCCC1)c1ccc(F)cc1F	0	0	1	3	0.012	11	.
Cc1ccc2c(n1)sc1c(N)ncnc12	0	0	-1	1	4.6*	.	0.092
